Results from ChEMBL document CHEMBL1126688, “Interphenylene 7-oxabicyclo[2.2.1]heptane oxazoles. Highly potent, selective, and long-acting thromboxane A2 receptor antagonists” (J Med Chem, 1993).

Assays:
[1] = Partition coefficient (logP); assay type: physicochemical; conditions: octanol/water
Summary of the method: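 log P came from reversed-phase TLC Rm values on C18 plates. Eluent was acetone in 0.5 M aqueous KBr, buffered with 0.25 N triethylammonium phosphate to pH 7.3. Values were converted with a calibration curve built from shake-flask partition coefficients (pH 7.0) of seven oxabicycloheptane compounds spanning a range of lipophilicities.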

Homo sapiens [2] = organism: Homo sapiens; test: Inhibitory activity against platelet aggregation, induced by U-46619 in human platelet rich plasma; assay type: functional; conditions: read-out: I50
Summary of the method: (§1)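 Human platelet-rich plasma. Aggregation was induced by exogenous arachidonic acid or by the TxA2 mimetic U-46,619, each at a single fixed agonist level. I50 was taken as the antagonist concentration giving 50% inhibition of aggregation.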

Homo sapiens [3] = organism: Homo sapiens; test: Inhibitory activity against platelet aggregation, induced by arachidonic acid in human platelet rich plasma; assay type: functional; conditions: read-out: I50; summary of the method: as §1
Thromboxane A2 receptor = target: T1, Thromboxane A2 receptor (Homo sapiens, UniProt P21731); test: Inhibitory binding activity against TXA2 receptor in human platelet membrane, using [3H]-SQ 29548 as the radioligand
T1 sequence (P21731 whole entry): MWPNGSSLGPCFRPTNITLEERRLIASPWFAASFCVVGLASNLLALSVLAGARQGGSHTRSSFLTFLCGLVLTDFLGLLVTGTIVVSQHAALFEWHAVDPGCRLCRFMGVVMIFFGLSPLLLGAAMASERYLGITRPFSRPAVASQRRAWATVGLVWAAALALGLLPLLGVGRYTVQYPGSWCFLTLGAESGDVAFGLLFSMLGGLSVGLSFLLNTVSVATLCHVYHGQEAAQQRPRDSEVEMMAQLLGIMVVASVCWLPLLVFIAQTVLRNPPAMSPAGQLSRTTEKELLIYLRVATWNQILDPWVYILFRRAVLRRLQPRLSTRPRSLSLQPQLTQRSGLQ
Summary of the method: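 Competition binding of [3H]-SQ 29,548 to TxA2 receptors in human platelet membranes, measured as inhibition of specific binding. Kd (inhibition constant) was calculated from each compound's I50 value. A slope factor is also reported.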

Mus musculus = test: In vivo duration of action required to prevent death in mice, after i.v. administration of U-46619 (2 mg/kg) at 0.2 mg/kg p.o.; conditions: po

Structure (SMILES)	logP [1]	IC50 (Homo sapiens [2]) [nM]	IC50 (Homo sapiens [3]) [nM]	Kd (Thromboxane A2 receptor) [nM]	T50 (Mus musculus) [h]
O=C(O)CCc1ccccc1CC1C2CCC(O2)C1c1nc(C(=O)NCCCCN2CCCCC2)co1 (stereo not drawn)	0.53	137	30	22	–
O=C(O)CCc1ccccc1CC1C2CCC(O2)C1c1nc(C(=O)Nc2ccccc2)co1 (stereo not drawn)	1.19	–	12	–	–
O=C(O)Cc1cccc(CCC2C3CCC(O3)C2c2nc(C(=O)NCCCCC3CCCCC3)co2)c1 (stereo not drawn)	–	–	146	16.3	–
O=C(O)CCc1ccccc1CC1C2CCC(O2)C1c1nc(C(=O)NCCCCC(F)(F)F)co1 (stereo not drawn)	1.59	29	12	4.8	–
CCC(C)(C)NC(=O)c1coc(C2C3CCC(O3)C2Cc2ccccc2CCC(=O)O)n1 (stereo not drawn)	0.51	30	12	0.8	8.8
COc1ccc(CCCCNC(=O)c2coc(C3C4CCC(O4)C3Cc3ccccc3CCC(=O)O)n2)cc1 (stereo not drawn)	2.49	62	16	0.3	–
CC(C)(CCCCNC(=O)c1coc(C2C3CCC(O3)C2Cc2ccccc2CCC(=O)O)n1)C(=O)O (stereo not drawn)	0.5	–	64	–	–
CC(C)(Cc1ccccc1CC1C2CCC(O2)C1c1nc(C(=O)NCCCCC2CCCCC2)co1)C(=O)O (stereo not drawn)	–	13	4	36	–
O=C(NCCCCC1CCCCC1)c1coc(C2C3CCC(O3)C2Cc2ccccc2CCCO)n1 (stereo not drawn)	–	–	1540	112	–
COc1ccc(NC(=O)c2coc(C3C4CCC(O4)C3Cc3ccccc3CCC(=O)O)n2)cc1 (stereo not drawn)	0.95	–	6	–	–
O=C(O)Cc1ccccc1CCC1C2CCC(O2)C1c1nc(C(=O)NCCCCC2CCCCC2)co1 (stereo not drawn)	–	–	1580	–	–
O=C(O)CCc1ccccc1CC1C2CCC(O2)C1c1nc(C(=O)NCCCCc2ccccc2)co1 (stereo not drawn)	1.8	13	4	0.3	20
O=C(O)CCc1ccccc1CC1C2CCC(O2)C1c1nc(CO)co1 (stereo not drawn)	–	–	31000	–	–
O=C(O)Cc1cccc(CC2C3CCC(O3)C2c2nc(C(=O)NCCCCC3CCCCC3)co2)c1 (stereo not drawn)	–	34	12	1.2	–
O=C(O)c1cccc(CCC2C3CCC(O3)C2c2nc(C(=O)NCCCCC3CCCCC3)co2)c1 (stereo not drawn)	–	–	110	18.4	–
O=C(O)CCc1ccccc1CC1C2CCC(O2)C1c1nc(C(=O)OCCCCC2CCCCC2)co1 (stereo not drawn)	–	10	2	1	–
CSc1ccc(CCCCNC(=O)c2coc(C3C4CCC(O4)C3Cc3ccccc3CCC(=O)O)n2)cc1 (stereo not drawn)	1.66	–	6	2.9	–
O=C(O)CCc1ccccc1CCC1C2CCC(O2)C1c1nc(C(=O)NCCCCC2CCCCC2)co1 (stereo not drawn)	–	616	63	–	–
O=C(O)CCc1ccccc1CC1C2CCC(O2)C1c1nc(C(=O)NCCCCc2ccc(O)cc2)co1 (stereo not drawn)	1.49	–	12	0.5	–
CC(C)NC(=O)c1coc(C2C3CCC(O3)C2Cc2ccccc2CCC(=O)O)n1 (stereo not drawn)	0.05	63	7	26	10
O=C(O)CCc1ccccc1CC1C2CCC(O2)C1c1nc(C(=O)Nc2ccc(Cl)cc2)co1 (stereo not drawn)	2.52	–	6	–	25.8
O=C(O)CCc1ccccc1CC1C2CCC(O2)C1c1nc(/C=C/CCCCC2CCCCC2)co1 (stereo not drawn)	–	2760	320	–	–
O=C(O)CCc1ccccc1CC1C2CCC(O2)C1c1nc(C(=O)NCCCCC(=O)NC2CCCCC2)co1 (stereo not drawn)	1.18	82	27	22	–

Structure (SMILES)	logP [1]	IC50 (Homo sapiens [2]) [nM]	IC50 (Homo sapiens [3]) [nM]	Kd (Thromboxane A2 receptor) [nM]	T50 (Mus musculus) [h]
CS(=O)(=O)NC(=O)CCc1ccccc1CC1C2CCC(O2)C1c1nc(C(=O)NCCCCC2CCCCC2)co1 (stereo not drawn)	–	–	2	1.6	–
CCOC(=O)CCc1ccccc1CC1C2CCC(O2)C1c1nc(C(=O)NCCCCC2CCCCC2)co1 (stereo not drawn)	–	–	290	–	–
O=C(O)CCc1ccccc1CC1C2CCC(O2)C1c1nc(C(=O)NCCCCc2ccc(F)cc2)co1 (stereo not drawn)	2.17	11	4	3.9	22.5
O=C(O)CCc1ccccc1CC1C2CCC(O2)C1c1nc(C(=O)NCCCCc2ccc(Cl)cc2)co1 (stereo not drawn)	3.52	–	–	0.2	18.6
CS(=O)(=O)c1ccc(CCCCNC(=O)c2coc(C3C4CCC(O4)C3Cc3ccccc3CCC(=O)O)n2)cc1 (stereo not drawn)	0.32	–	26	–	–
O=C(O)CCc1ccccc1CC1C2CCC(O2)C1c1nc(C(=O)NCCCCCO)co1 (stereo not drawn)	1.07	35	15	20	–
O=C(O)COc1ccccc1CC1C2CCC(O2)C1c1nc(C(=O)NCCCCC2CCCCC2)co1 (stereo not drawn)	–	8	7	3.2	–
O=C(NCCCCC1CCCCC1)c1coc(C2C3CCC(O3)C2Cc2ccccc2C(=O)O)n1 (stereo not drawn)	–	171	52	–	–
NC(=O)CCc1ccccc1CC1C2CCC(O2)C1c1nc(C(=O)NCCCCC2CCCCC2)co1 (stereo not drawn)	–	–	1070	–	–
CC(C)(C)CCCCNC(=O)c1coc(C2C3CCC(O3)C2Cc2ccccc2CCC(=O)O)n1 (stereo not drawn)	3.41	35	8	0.6	36.5
CN(CCCCC1CCCCC1)C(=O)c1coc(C2C3CCC(O3)C2Cc2ccccc2CCC(=O)O)n1 (stereo not drawn)	3.89	–	2	–	–
O=C(O)Cc1ccccc1CC1C2CCC(O2)C1c1nc(C(=O)NCCCCC2CCCCC2)co1 (stereo not drawn)	–	97	14	19	–
NC(=O)c1coc(C2C3CCC(O3)C2Cc2ccccc2CCC(=O)O)n1 (stereo not drawn)	-0.78	258	44	–	–
O=C(O)CCc1ccccc1CC1C2CCC(O2)C1c1nc(C(=O)CCCCCC2CCCCC2)co1 (stereo not drawn)	–	11	4	0.05	–
O=C(O)CCCc1ccccc1CC1C2CCC(O2)C1c1nc(C(=O)NCCCCC2CCCCC2)co1 (stereo not drawn)	–	–	6	0.85	–
O=C(O)CCc1ccccc1CC1C2CCC(O2)C1c1nc(C(=O)NC2CCCCC2)co1 (stereo not drawn)	0.89	–	–	4.5	8.3
O=C(O)CCc1ccccc1CC1C2CCC(O2)C1c1nc(C(=O)NCCC2CCCCC2)co1 (stereo not drawn)	1.03	–	2	0.7	8.3
CNC(=O)c1coc(C2C3CCC(O3)C2Cc2ccccc2CCC(=O)O)n1 (stereo not drawn)	-0.11	–	–	45	7.5
O=C(O)CCc1ccccc1CC1C2CCC(O2)C1c1nc(C(=O)NCCc2ccccc2)co1 (stereo not drawn)	0.98	30	9	0.7	4
O=C(O)CCc1ccccc1CC1C2CCC(O2)C1c1nc(C(=S)NCCCCC2CCCCC2)co1 (stereo not drawn)	–	9	2	10.6	–
CCCCCN(C)C(=O)c1coc(C2C3CCC(O3)C2Cc2ccccc2CCC(=O)O)n1 (stereo not drawn)	1	–	9	11	11.3
CCCCCCCCCCNC(=O)c1coc(C2C3CCC(O3)C2Cc2ccccc2CCC(=O)O)n1 (stereo not drawn)	3.86	–	–	5.8	4.3
CCCNC(=O)c1coc(C2C3CCC(O3)C2Cc2ccccc2CCC(=O)O)n1 (stereo not drawn)	0.4	53	8	10	2.3
